Experimental data from ChEMBL document CHEMBL4196059, “Design, synthesis, and biological evaluation of stable β6.3-Helices: Discovery of non-hemolytic antibacterial peptides” (Eur J Med Chem, 2018).
The source made the active and inactive calls. The calls are words filed in the database; no cut-off is given here.

Experiments:
[1] = Hemolytic activity against human RBC at 3.125 uM after 1 hr by Drabkin's assay relative to control; type: ADME, cell-based, Erythrocyte; conditions: human red blood cells (erythrocytes), read-out: Activity
[2] = Hemolytic activity against human RBC at 12.5 uM after 1 hr by Drabkin's assay relative to control; type: ADME, cell-based, Erythrocyte; conditions: human red blood cells (erythrocytes), read-out: Activity
Candida albicans = test: Growth inhibition of Candida albicans ATCC 90028 at 32 ug/ml after 24 hrs by OD530 light-scattering microspectrophotometric method; conditions: ATCC 90028, 24 h, read-out: GI
Acinetobacter baumannii = test: Growth inhibition of Acinetobacter baumannii ATCC 19606 at 32 ug/ml after 18 hrs; type: functional; conditions: ATCC 19606 = CIP 70.34 = JCM 6841, 18 h, read-out: GI
In short: (§1)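 Mid-log cultures were prepared as above and seeded at 5×10^5 CFU/mL with compound at a final 32 μg/mL, then held static at 37 °C for 18 h. Growth was read as OD600. Percent inhibition was calculated against media-only and bacteria-only controls on the same plate.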

[3] = Hemolytic activity against human RBC at 0.78 uM after 1 hr by Drabkin's assay relative to control; type: ADME, cell-based, Erythrocyte; conditions: human red blood cells (erythrocytes), read-out: Activity
[4] = Hemolytic activity against human RBC at 1.56 uM after 1 hr by Drabkin's assay relative to control; type: ADME, cell-based, Erythrocyte; conditions: human red blood cells (erythrocytes), read-out: Activity
[5] = Hemolytic activity against human RBC at 6.25 uM after 1 hr by Drabkin's assay relative to control; type: ADME, cell-based, Erythrocyte; conditions: human red blood cells (erythrocytes), read-out: Activity
Staphylococcus aureus = test: Growth inhibition of methicillin-resistant Staphylococcus aureus ATCC 43300 at 32 ug/ml after 18 hrs; type: functional; conditions: ATCC 43300, 18 h, read-out: GI
In short: (§2)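 Mid-log cultures in cation-adjusted Mueller Hinton broth were added at 5×10^5 CFU/mL to wells at a final compound concentration of 32 μg/mL. Plates stood at 37 °C for 18 h. Growth was read by OD600, and % inhibition was computed against media-only and untreated-bacteria controls.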

[6] = Hemolytic activity against human RBC at 25 uM after 1 hr by Drabkin's assay relative to control; type: ADME, cell-based, Erythrocyte; conditions: human red blood cells (erythrocytes), read-out: Activity
Klebsiella pneumoniae = test: Growth inhibition of multidrug-resistant Klebsiella pneumoniae ATCC 700603 at 32 ug/ml after 18 hrs; type: functional; conditions: ATCC 700603, 18 h, read-out: GI; in short: as §2
[7] = Hemolytic activity against human RBC at 0.39 uM after 1 hr by Drabkin's assay relative to control; type: ADME, cell-based, Erythrocyte; conditions: human red blood cells (erythrocytes), read-out: Activity
Pseudomonas aeruginosa = test: Growth inhibition of Pseudomonas aeruginosa ATCC 27853 at 32 ug/ml after 18 hrs; type: functional; conditions: ATCC 27853, 18 h, read-out: GI; in short: as §1
[8] = Induction of pore formation in DOPC vesicles at 20 uM after 3 hrs by carboxyfluorescein dye leakage assay; conditions: in the assay text read “after 3 mins” for “after 3 hrs”
In short: (§3)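 POPC or DOPC liposomes were hydrated in 10 mM HEPES, 100 mM KCl, pH 7.4, containing 50 mM carboxyfluorescein. Size was checked by dynamic light scattering, and vesicles were used at 2.2×10^10 per mL. Peptide at 20 μM was equilibrated with vesicles for 3 min, and dye leakage was measured.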

Erythrocyte = test: Hemolytic activity against human RBC after 1 hr by Drabkin's assay; type: ADME, cell-based
Escherichia coli = test: Growth inhibition of Escherichia coli ATCC 25922 at 32 ug/ml after 18 hrs; type: functional; conditions: ATCC 25922, 18 h, read-out: GI; in short: as §1
[9] = Hemolytic activity against human RBC at 50 uM after 1 hr by Drabkin's assay relative to control; type: ADME, cell-based, Erythrocyte; conditions: human red blood cells (erythrocytes), read-out: Activity
Cryptococcus neoformans = test: Growth inhibition of Cryptococcus neoformans H99 ATCC 208821 at 32 ug/ml after 24 hrs by resazurin dye-based microspectrophotometric assay; type: functional; conditions: var. grubii H99 ATCC 208821, 24 h, read-out: GI
In short: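 Yeasts were grown 3 days on YPD agar at 30 °C, suspended from five colonies and diluted in YNB broth to a final 2.5×10^3 CFU/mL. Compound at a final 32 μg/mL; incubated 24 h at 35 °C without shaking. C. albicans was read at OD530. C. neoformans was read as OD600–570 after resazurin (0.001% final) and a further 2 h at 35 °C. Fluconazole was the standard.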

[10] = Hemolytic activity against human RBC at 100 uM after 1 hr by Drabkin's assay relative to control; type: ADME, cell-based, Erythrocyte; conditions: human red blood cells (erythrocytes), read-out: Activity
Lipid bilayer = test: Induction of pore formation in POPC vesicles at 20 uM after 3 hrs by carboxyfluorescein dye leakage assay; conditions: in the assay text read “after 3 mins” for “after 3 hrs”; in short: as §3

SMILES	hemolysis at 1 h, 3.125 µM [1]	hemolysis at 1 h, 12.5 µM [2]	inhibition of growth at 32 µg/mL (Candida albicans)	inhibition of growth at 32 µg/mL (Acinetobacter baumannii)	hemolysis at 1 h, 0.78 µM [3]	hemolysis at 1 h, 1.56 µM [4]	hemolysis at 1 h, 6.25 µM [5]	inhibition of growth at 32 µg/mL (Staphylococcus aureus)	hemolysis at 1 h, 25 µM [6]	inhibition of growth at 32 µg/mL (Klebsiella pneumoniae)	hemolysis at 1 h, 0.39 µM [7]	inhibition of growth at 32 µg/mL (Pseudomonas aeruginosa)	Activity [8]	Activity (Erythrocyte)	inhibition of growth at 32 µg/mL (Escherichia coli)	hemolysis at 1 h, 50 µM [9]	inhibition of growth at 32 µg/mL (Cryptococcus neoformans)	hemolysis at 1 h, 100 µM [10]	Activity (Lipid bilayer)
CC(C)(C)OC(=O)[C@@H]1CCCN1C(=O)N1CCCN1C(=O)[C@@H]1CCCN1C(=O)N1CCCN1C(=O)[C@@H]1CCCN1C(=O)N1CCCN1C(=O)[C@@H]1CCCN1C(=O)N1CCCN1C(=O)[C@@H]1CCCN1C(=O)N1CCCN1C(=O)[C@@H]1CCCN1C(=O)N1CCCN1C(=O)[C@@H]1CCCN1C(=O)N1CCCN1C(=O)[C@@H]1CCCN1C(=O)N1CCCN1C(=O)[C@@H]1CCCN1C(=O)N1CCCN1C(=O)[C@@H]1CCCN1C(=O)N1CCCN1C(=O)[C@@H]1CCCN1C(=O)N1CCCN1C(=O)[C@@H]1CCCN1C(=O)N1CCCN1C(=O)[C@@H]1CCCN1C(=O)N1CCCN1C(=O)[C@@H]1CCCN1C(=O)N1CCCN1C(=O)[C@@H]1CCCN1C(=O)N1CCCN1C(=O)[C@@H]1CCCN1C(=O)N1CCCN1C(=O)OCc1ccccc1	-0.33%	-0.33%	4.41%	-19%	-0.2%	-0.16%	-0.24%	25.3%	-0.49%	8.57%	-0.24%	-0.85%	inactive	Dose-dependent effect	8.57%	-0.55%	-1.18%		
CC(C)(C)OC(=O)[C@@H]1CCCN1C(=O)N1CCCN1C(=O)[C@@H]1CCCN1C(=O)N1CCCN1C(=O)[C@@H]1CCCN1C(=O)N1CCCN1C(=O)[C@@H]1CCCN1C(=O)N1CCCN1C(=O)OCc1ccccc1	0.181%	-0.09%	4.13%	30.2%	0%	0.361%	0.09%	13.6%	0%	-3.42%	0.08%	-8.9%		Dose-dependent effect	-3.42%	-0.09%	-0.865%	0%	inactive
O=CN1CCCN1C(=O)N1CCC[C@H]1C(=O)N1CCCN1C(=O)N1CCC[C@H]1C(=O)N1CCCN1C(=O)N1CCC[C@H]1C(=O)N1CCCN1C(=O)N1CCC[C@H]1C(=O)N1CCCN1C(=O)N1CCC[C@H]1C(=O)N1CCCN1C(=O)N1CCC[C@H]1C(=O)NCCO	-0.55%	-0.452%	5.12%	3.07%	-0.16%	-0.12%	-0.181%	1.36%	0.271%	0.72%	-0.12%	-12.5%		Dose-dependent effect	0.72%	-0.49%	-11.1%	-0.55%	inactive
O=CN1CCCN1C(=O)N1CCC[C@H]1C(=O)N1CCCN1C(=O)N1CCC[C@H]1C(=O)N1CCCN1C(=O)N1CCC[C@H]1C(=O)N1CCCN1C(=O)N1CCC[C@H]1C(=O)N1CCCN1C(=O)N1CCC[C@H]1C(=O)N1CCCN1C(=O)N1CCC[C@H]1C(=O)N1CCCN1C(=O)N1CCC[C@H]1C(=O)NCCO	-0.045%	-0.045%	3.52%	6.14%	0.072%	-0.049%	-0.29%	13.7%	0.41%	5.64%	0.023%	-5.12%		Dose-dependent effect	5.64%	0.4%	-8.29%	1.4%	inactive
